ChEMBL document CHEMBL4152381, “Discovery of Benzoazepinequinoline (BAQ) Derivatives as Novel, Potent, Orally Bioavailable Respiratory Syncytial Virus Fusion Inhibitors” (J Med Chem, 2018)

Key:
[1] = Cytotoxicity against human Hep2 cells assessed as decrease in cell viability after 5 days by CCK8 assay; type: cell-based; details: HEp-2 cells
Procedure, shortened: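 Uninfected HEp-2 cells, seeded at 6000 per well, were cultured 5 days with serially diluted compound alongside the CPE assay. Viability was read by CCK-8, and CC50 was the concentration cytotoxic to 50% of cells.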

[2] = Therapeutic index, ratio of CC50 for human Hep2 cells to EC50 for inhibition of RSV long fusion protein assessed as protection against virus induced cytopathic effect in infected human Hep2 cells; type: toxicity, cell-based; details: HEp-2 cells, read-out: Ratio CC50/EC50
Procedure, shortened: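 Index computed as CC50/EC50. CC50 came from uninfected HEp-2 cells and EC50 from 50% reduction of RSV Long CPE in HEp-2 cells (MOI 0.02). Both assays ran 5 days with serially diluted compound and a CCK-8 viability read-out.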

[3] = Intrinsic clearance in rat liver microsomes; type: ADME, microsome; details: read-out: CLH
Procedure, shortened: (§1)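 Intrinsic clearance was measured in human, rat or mouse liver microsomes and reported as scaled clearance.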

[4] = Intrinsic clearance in human liver microsomes; type: ADME, microsome; details: read-out: CLH; procedure, shortened: as §1
[5] = Intrinsic clearance in mouse liver microsomes; type: ADME, microsome; details: read-out: CLH; procedure, shortened: as §1
[6] = Effective permeability of the compound by PAMPA; type: ADME; details: read-out: Peff
Procedure, shortened: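 Parallel artificial membrane permeability assay, with permeability reported in 10−6 cm/s.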

[7] = AUC (0 to infinity) in Wistar-Han rat at 2 mg/kg, iv after 15 mins to 24 hrs by LC/MS/MS analysis; type: ADME, organism-based; parameters: dose 2 mg/kg, route intravenous, time infinity; details: in vivo
[8] = AUC (0 to infinity) in Wistar-Han rat at 10 mg/kg, po after 15 mins to 24 hrs by LC/MS/MS analysis; type: ADME, organism-based; parameters: dose 10 mg/kg, time infinity, route oral; details: in vivo
[9] = Clearance in Wistar-Han rat at 2 mg/kg, iv after 15 mins to 24 hrs by LC/MS/MS analysis; type: ADME, organism-based; details: in vivo
Procedure, shortened: (§2)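 Single-dose PK in male Wistar rats at 2 mg/kg iv and 10 mg/kg po. Plasma clearance, Vss, iv half-life, AUC and oral bioavailability were derived.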

[10] = Volume of distribution at steady state in Wistar-Han rat at 2 mg/kg, iv after 15 mins to 24 hrs by LC/MS/MS analysis; type: ADME, organism-based; details: in vivo, read-out: Vdss; procedure, shortened: as §2
[11] = Oral bioavailability in Wistar-Han rat at 10 mg/kg after 15 mins to 24 hrs by LC/MS/MS analysis; type: ADME, organism-based; details: in vivo; procedure, shortened: as §2
[12] = Solubility of the compound by LYSA; type: physicochemical
Procedure, shortened: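 Solubility measured by lyophilization solubility assay (LYSA), reported in μg/mL.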

[13] = Half life in Wistar-Han rat at 2 mg/kg, iv by LC/MS/MS analysis; type: ADME, organism-based; details: in vivo; procedure, shortened: as §2
[14] = Drug metabolism in rat liver microsomes assessed as dealkylation; type: ADME, microsome
[15] = Drug metabolism in mouse liver microsomes assessed as dealkylation; type: ADME, microsome
[16] = Drug metabolism in mouse liver microsomes assessed as oxidation; type: ADME, microsome
[17] = Drug metabolism in rat liver microsomes assessed as oxidation; type: ADME, microsome
[18] = Fraction unbound in human plasma; type: ADME, cell-free
[19] = Fraction unbound in mouse plasma; type: ADME, cell-free

Row | Structure (SMILES) | CC50 at 120 h [1] [µM] | selectivity ratio [2] | other results
1 | Cc1ccc2nc(N3CCCc4ccccc4C3)cc(NCCN)c2c1 | 9.4 | 129 | –
2 | NCCCCNc1cc(N2CCc3ccccc3C2)nc2ccccc12 | 7.4 | – | –
3 | NCCNc1cc(N2CCOc3ccccc3C2)nc2ccccc12 | > 10 | > 43 | CLint scaled [3]: 20 mL/min/kg; CLint scaled [4]: 14 mL/min/kg; CLint scaled [5]: 25 mL/min/kg
4 | NCCNc1cc(N2CCCc3ccccc3C2)nc2ccccc12 | 23 | 115 | Papp [6]: 0.99 ×10⁻⁶ cm/s; CLint scaled [3]: 23 mL/min/kg; AUC(0-inf) [7]: 324 ng·h/mL; AUC(0-inf) [8]: 510 ng·h/mL; clearance [9]: 89 to 106 mL/min/kg; Vd [10]: 73 to 106 L/kg; bioavailability [11]: 32%; CLint scaled [4]: 10 mL/min/kg; CLint scaled [5]: 19 mL/min/kg; solubility [12]: > 460 µg/mL; half-life [13]: 12 h; Drug metabolism [14]: Metabolite_Detected; Drug metabolism [15]: Metabolite_Detected; Drug metabolism [16]: Metabolite_Detected; Drug metabolism [17]: Metabolite_Detected
5 | Cc1ccc2nc(N3CCS(=O)(=O)c4ccccc4C3)cc(NCCCCCN)c2c1 | 21 | 778 | –
6 | NC(=O)NCCNc1cc(N2CCc3ccccc3C2)nc2ccccc12 | 80 | 5 | –
7 | NCC(O)CNc1cc(N2Cc3ccccc3C2)nc2ccccc12 (stereo unspecified) | 2.9 | – | –
8 | COc1ccc2nc(N3CCCc4ccccc4C3)cc(NCCN)c2c1 | 4.8 | 15 | –
9 | NCCCNc1cc(N2CCc3ccccc3C2)nc2ccccc12 | 8.4 | 1 | –
10 | Cc1ccc2nc(N3CCS(=O)(=O)c4ccccc4C3)cc(NCCCN)c2c1 | 21 | 21000 | –
11 | Cc1ccc2nc(N3CCS(=O)(=O)c4ccccc4C3)cc(NCCN)c2c1 | 66 | 16500 | Papp [6]: 0.12 ×10⁻⁶ cm/s; CLint scaled [3]: 8 mL/min/kg; AUC(0-inf) [7]: 346 ng·h/mL; clearance [9]: 97 mL/min/kg; Vd [10]: 17 L/kg; bioavailability [11]: 0%; CLint scaled [4]: 5 mL/min/kg; CLint scaled [5]: 1 mL/min/kg; solubility [12]: > 466 µg/mL; fraction unbound [18]: 0.078; fraction unbound [19]: 0.08; half-life [13]: 4.5 h
12 | CS(=O)(=O)c1ccc2nc(N3CCCc4ccccc4C3)cc(NCCN)c2c1 | 13 | 2 | –
13 | NCCNc1cc(N2CCCc3ccccc3C2)nc2ccc(Cl)cc12 | > 3.2 | > 27 | –
14 | Cc1ccc2nc(N3CCC(F)(F)c4ccccc4C3)cc(NCCN)c2c1 | 6.6 | 106 | –
15 | OCC(O)CNc1cc(N2CCc3ccccc3C2)nc2ccccc12 (stereo unspecified) | 66 | 3 | –
16 | NCCNc1cc(N2CCCc3ccccc3C2)nc2ccc(F)cc12 | 8 | 5 | –

Row | Structure (SMILES) | CC50 at 120 h [1] [µM] | selectivity ratio [2] | other results
17 | NCCNc1cc(N2CCc3ccccc3C2)nc2ccccc12 | 15 | 7 | –
18 | Cc1ccc2nc(N3CCCc4cc(F)ccc4C3)cc(NCCN)c2c1 | > 3.2 | > 7 | CLint scaled [3]: 33 mL/min/kg; CLint scaled [4]: 8 mL/min/kg; CLint scaled [5]: 31 mL/min/kg
19 | NCCNc1cc(N2CCS(=O)(=O)c3ccccc3C2)nc2ccccc12 | 94 | 8540 | CLint scaled [3]: 3 mL/min/kg
20 | NCCNc1cc(N2CCCc3ccccc3C2)nc2cccc(Cl)c12 | 23 | 3 | –
21 | NCC(O)CNc1cc(N2CCc3ccccc3C2)nc2ccccc12 (stereo unspecified) | 21 | 95 | –
22 | Cc1ccc2nc(N3CCCc4ccc(F)cc4C3)cc(NCCN)c2c1 | > 3.2 | > 32 | CLint scaled [3]: 160 mL/min/kg; CLint scaled [4]: 6 mL/min/kg; CLint scaled [5]: 24 mL/min/kg
23 | NCCNc1cc(N2CCCc3ccccc3C2)nc2cc(Cl)ccc12 | 7.5 | 2 | –
24 | NCCNc1cc(N2CCCc3ccccc3C2)nc2c(Cl)cccc12 | 25 | 23 | –
25 | NCC(O)CNc1cc(N2CCCc3ccccc3C2)nc2ccccc12 (stereo unspecified) | 21 | 95 | –
26 | CC(O)CNc1cc(N2CCc3ccccc3C2)nc2ccccc12 (stereo unspecified) | 89 | – | –
27 | Cc1ccc2nc(N3CCS(=O)(=O)c4ccccc4C3)cc(NCCCCN)c2c1 | 92 | 13100 | –
28 | NCCNc1cc(N2CCCc3ccccc3C2)nc2ccc(C(F)(F)F)cc12 | 6.7 | 6 | –
29 | N=C(N)NCCNc1cc(N2CCc3ccccc3C2)nc2ccccc12 | > 100 | 43 | –
30 | Cc1ccc2nc(N3CC(=O)Nc4ccccc4C3)cc(NCCN)c2c1 | 55 | 177 | CLint scaled [3]: 21 mL/min/kg; CLint scaled [5]: 11 mL/min/kg
31 | Cc1ccc2nc(N3CCNc4ccccc4C3)cc(NCCN)c2c1 | 12 | 52 | CLint scaled [3]: 43 mL/min/kg; CLint scaled [4]: 5 mL/min/kg; CLint scaled [5]: 19 mL/min/kg
